Data taken from paper PMC2978023 (Journal of immunology (Baltimore, Md. : 1950), 2008).
Where two headings read alike, the source gives them in different places. Peptide text beside a SMILES is read from it. * marks the point of attachment. Cbz = O=C(OCc1ccccc1)*

Key:
αMβ2 on PMN = experiment: Soluble Alexa 488-labeled ligand binding to PMN, FACS; design: species or system human; conditions: clustering inhibitor, 1 h, 37 °C, mean ± SEM, n = 3
Outline: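 Human PMNs were incubated for 1 h at 37°C in HBSS/Ca²⁺/Mg²⁺ with soluble Alexa 488-labelled Plg or Fg, with or without clustering inhibitors. After two buffer washes, bound ligand was read by FACS; mean ± SEM, n = 3.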

human PMNs = conditions: for PMN early/late apoptosis (% annexin V+ cells), inhibitor + Fg: clustering inhibitor + Fg 1 μM; for PMN early/late apoptosis (% annexin V+ cells), inhibitor + Fg / PMN early/late apoptosis (% annexin V+ cells), inhibitor + P1 / PMN early/late apoptosis (% annexin V+ cells), inhibitor + P2-C / PMN early/late apoptosis (% annexin V+ cells), inhibitor + Plg: mean ± SEM, n = 5; for PMN early/late apoptosis (% annexin V+ cells), inhibitor + P1: clustering inhibitor + P1 100 μM; for PMN early/late apoptosis (% annexin V+ cells), inhibitor + P2-C: clustering inhibitor + P2-C 100 μM; for PMN early/late apoptosis (% annexin V+ cells), inhibitor + Plg: clustering inhibitor + Plg 1 μM
αMβ2 = αMβ2 clustering on PMNs, fluorescence microscopy; format: cell-based, human; conditions: Plg 1 μM + inhibitor, 4 h, 37 °C; MβCD 5 mM, peptide 18 0.5 μM, H7 300 μM, BDM 20 mM, cytochalasin D 10 μM, calpain inhibitor III 10 μM
Outline: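 Human PMNs were exposed to ligands (proteins 1 μM, peptides 100 μM) for 4 h at 37°C, or to 1 μM Plg together with clustering inhibitors at the final concentrations used in apoptosis assays. Cells were fixed in 4% paraformaldehyde and stained with anti-αM mAb OKMI plus Alexa 488 goat anti-mouse IgG. They were cytospun, mounted and imaged by fluorescence microscopy (×40/0.7 NA); PMNs came from four donors.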

[1] = target: recombinant purified integrin αMβ2 (Homo sapiens, UniProt P05107+P11215); experiment: Solid-phase binding to purified αMβ2; conditions: data not shown; test format not stated
Outline: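 Purified recombinant αMβ2, αM or β2 (from HEK293 lines) was coated overnight at 4°C in TBS with 10 mM n-octyl-β-D-glucopyranoside and postcoated with 0.5% PVP for 1 h at 37°C. Biotinylated Plg or Ang(1–4) (0–10 μM) was bound for 2 h at 37°C in the same buffer plus 1 mM CaCl₂/MgCl₂. Binding was detected with alkaline phosphatase–avidin and pNPP at A405. Kd came from a one-site binding fit.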

Chain of recombinant purified integrin αMβ2 (P05107 23-769, other chains not shown): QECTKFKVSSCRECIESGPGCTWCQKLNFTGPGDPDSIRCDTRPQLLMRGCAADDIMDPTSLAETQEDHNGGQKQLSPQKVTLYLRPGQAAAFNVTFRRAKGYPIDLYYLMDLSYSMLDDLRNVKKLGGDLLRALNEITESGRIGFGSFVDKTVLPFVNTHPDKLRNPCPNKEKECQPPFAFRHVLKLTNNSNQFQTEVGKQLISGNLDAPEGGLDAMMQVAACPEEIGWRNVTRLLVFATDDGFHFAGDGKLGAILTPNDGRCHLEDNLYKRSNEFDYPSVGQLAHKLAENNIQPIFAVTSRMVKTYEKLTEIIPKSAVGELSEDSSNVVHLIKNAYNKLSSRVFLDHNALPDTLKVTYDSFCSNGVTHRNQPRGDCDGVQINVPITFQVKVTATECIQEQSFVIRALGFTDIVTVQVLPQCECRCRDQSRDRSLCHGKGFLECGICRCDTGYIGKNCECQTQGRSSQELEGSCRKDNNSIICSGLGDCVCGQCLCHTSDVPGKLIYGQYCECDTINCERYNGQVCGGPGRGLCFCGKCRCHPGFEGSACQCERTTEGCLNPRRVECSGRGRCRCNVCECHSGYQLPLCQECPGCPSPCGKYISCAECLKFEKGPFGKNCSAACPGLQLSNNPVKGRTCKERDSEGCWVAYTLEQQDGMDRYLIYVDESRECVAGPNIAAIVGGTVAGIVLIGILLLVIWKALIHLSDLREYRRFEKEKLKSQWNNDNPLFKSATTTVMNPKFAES

Row | ligand binding, inhibitor, no ligand (background) (αMβ2 on PMN) [MFI] | recognition by αMβ2 [1] | Compound | PMN early/late apoptosis (% annexin V+ cells), inhibitor + Fg (human PMNs; 16 h, 37 °C) [%] | PMN early/late apoptosis (% annexin V+ cells), inhibitor + P1 (human PMNs; 16 h, 37 °C) [%] | PMN early/late apoptosis (% annexin V+ cells), inhibitor + P2-C (human PMNs; 16 h, 37 °C) [%] | PMN early/late apoptosis (% annexin V+ cells), inhibitor + Plg (human PMNs; 16 h, 37 °C) [%] | effect on Plg-dependent αMβ2 clustering (αMβ2) | effect on Plg-dependent PMN survival (in words) (human PMNs; PMN with Plg, 16 h, 37 °C) | effect on Plg-dependent PMN survival (in words) (human PMNs)
1 | 2.90 ± 0.5 | – | CC(=O)C(C)=NO [BDM, 2,3-butanedione 2-monoxime] | 98.7 ± 24 | 85.4 ± 20 | 97.8 ± 22 | 99.2 ± 24 | blocked or significantly reduced | – | –
2 | 3.4 ± 0.4 | – | CC(C)[C@H](NC(=O)OCc1ccccc1)C(=O)N[C@H](C=O)Cc1ccccc1 [Calpain inhibitor III] (Cbz-Val-Phe-aldehyde) | 88.9 ± 23 | 94.5 ± 22 | 74.7 ± 19 | 97.1 ± 22 | blocked or significantly reduced | – | –
3 | 3.2 ± 0.6 | – | CC1CNCCN1S(=O)(=O)c1cccc2cnccc12.Cl.Cl (stereo not drawn) [H7, 1-(5-isoquinolinylsulfonyl)-2-methylpiperazine dihydrochloride] | 62.3 ± 16 | 60.1 ± 14 | 78.6 ± 17 | 79.2 ± 18 | blocked or significantly reduced | – | –
4 | – | – | COc1cccc(-c2cc(=O)c3ccccc3o2)c1N [PD 98059] | – | – | – | – | – | reduced Plg-dependent PMN survival, but to a lesser extent than the Akt inhibitor | –
5 | – | – | NCCCCCC(=O)O [ε-aminocaproic acid] | – | – | – | – | – | – | reduced
6 | – | is recognized by this integrin | Ang([1]–[3]): angiostatin fragment which lacks kringle 4; Calbiochem | – | – | – | – | – | – | –

Row | Compound | ligand binding, inhibitor, no ligand (background) (αMβ2 on PMN) [MFI] | recognition by αMβ2 [1] | PMN early/late apoptosis (% annexin V+ cells), inhibitor + Fg (human PMNs; 16 h, 37 °C) [%] | PMN early/late apoptosis (% annexin V+ cells), inhibitor + P1 (human PMNs; 16 h, 37 °C) [%] | PMN early/late apoptosis (% annexin V+ cells), inhibitor + P2-C (human PMNs; 16 h, 37 °C) [%] | PMN early/late apoptosis (% annexin V+ cells), inhibitor + Plg (human PMNs; 16 h, 37 °C) [%] | effect on Plg-dependent αMβ2 clustering (αMβ2) | effect on Plg-dependent PMN survival (in words) (human PMNs; PMN with Plg, 16 h, 37 °C) | effect on Plg-dependent PMN survival (in words) (human PMNs)
7 | C=C1[C@@H](C)[C@H]2[C@H](Cc3ccccc3)NC(=O)[C@]23[C@H](OC(C)=O)/C=C/[C@@](C)(O)C(=O)[C@@H](C)C/C=C/[C@H]3[C@@H]1O [Cytochalasin D, cytochalasin D] | 2.3 ± 0.3 | – | 55.5 ± 18 | 66.07 ± 15 | 77.4 ± 16 | 66.6 ± 15 | blocked or significantly reduced | – | –
